What all share (assay type): organism-based
The test system of series [1] is Mus musculus. In words: Toxicity in mouse assessed as mouse survival at 25 mg/kg, ip qd on day 19. More on the design: dose 25 mg/kg, route intraperitoneal. The note with it: in vivo.
The subject of series [2] is Mus musculus. Put plainly: Toxicity in mouse assessed as mouse survival at 400 mg/kg, ip qd on day 19. Further details: dose 400 mg/kg, route intraperitoneal. The conditions noted are these: in vivo. In a few lines:
(§1)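 Female athymic nude mice were given intraperitoneal injections of 400, 200 or 100 mg/kg, one mouse per dose level. Body weight loss was monitored, and survival was recorded after 19 days.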

Series [3] deals with Mus musculus. In words: Toxicity in mouse assessed as mouse survival at 100 mg/kg, ip qd on day 19. Further details: dose 100 mg/kg, route intraperitoneal. The note with it: in vivo. In a few lines: as §1
Series [4] in a line: Toxicity in mouse assessed as mouse survival administered intraperitoneally once daily measured after 19 days. The note with it: in vivo, ip. The method, boiled down: as §1
In series [5] the test system is Mus musculus. Put plainly: Toxicity in mouse assessed as mouse survival at 200 mg/kg, ip qd on day 19. More on the design: dose 200 mg/kg, route intraperitoneal. The conditions noted are these: in vivo. The method, boiled down:
as §1

Series [6] deals with Mus musculus. Put plainly: Toxicity in mouse assessed as mouse survival at 50 mg/kg, ip qd on day 19. The note with it: in vivo. Further details: dose 50 mg/kg, route intraperitoneal.

As for `O=C1NC(=O)C(=Cc2cn(Cc3ccccc3)c3ccccc23)C(=O)N1`, the Activity result in series [1] was “Non-toxic”; in series [2], “Toxic”; in series [3], “Toxic”; in series [5] it was “Toxic”; in series [6] it was “Non-toxic”. Further, the MTD at 456 h in series [4] amounted to 50 mg/kg.
